Reference: ChEMBL document CHEMBL2093137, “WHO-TDR NTD Screening”
≈ marks a conversion by molar mass, not a printed value.

Experiments:
[1] = system: Trypanosoma cruzi; test: WHO-TDR: Chagas disease; assay type: functional, organism-based, Homo sapiens; settings: MRC5
Summary of the method: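 Whole-organism screen of a 10,000-compound diverse library from Life Chemicals, filtered for drug-likeness and reactive groups, against intracellular amastigotes of Trypanosoma cruzi Tulahuen CL2 beta-galactosidase strain grown in MRC-5SV2 human lung fibroblast host cells. The assay followed previously published standard procedures, with a reference drug as positive control. Antiparasitic potency is reported as IC50.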

[2] = system: Leishmania infantum; test: WHO-TDR: Leishmaniasis; assay type: functional, organism-based, Mus musculus; settings: Macrophage
Summary of the method: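 A diverse library of 10,000 compounds from Life Chemicals, filtered for drug-likeness and reactive groups, was screened against whole organisms. The targets were intracellular amastigotes of Leishmania infantum MHOM/MA(BE)/67 growing in murine peritoneal macrophages. Previously published standard procedures were followed, with a reference drug as positive control. Antiparasitic potency is given as IC50.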

[3] = system: Plasmodium falciparum K1; test: WHO-TDR: Malaria; assay type: functional, organism-based, Homo sapiens; settings: Erythrocyte
Summary of the method: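 A diverse library of 10,000 compounds from Life Chemicals, filtered for drug-likeness and reactive groups, was screened against the intra-erythrocytic Plasmodium falciparum K1 strain in human red blood cells. Previously published standard procedures were followed, with a reference drug as positive control. Antiplasmodial potency is given as IC50.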

[4] = system: Brugia malayi; test: (§1) WHO-TDR: Lymphatic Filariasis; assay type: functional; set-up: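 tested at 10 µM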
Summary of the method: (§2)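 The screening set was a 10,000-compound diverse library from Life Chemicals, filtered for drug-likeness and for reactive groups. It was run against Brugia malayi microfilariae as whole organisms, using previously published standard procedures. Reference drugs acted as positive controls, and activity is reported both as percent inhibition and as IC50.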

[5] = system: Brugia malayi; test: as §1; assay type: functional; set-up: concentration or dose not given beside the values; summary of the method: as §2; remark: listed apart in the source
[6] = system: Onchocerca ochengi; test: (§3) WHO-TDR: Onchocerciasis; assay type: functional; set-up: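 at 12.5 µM on microfilariae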
Summary of the method: (§4)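 Percent inhibition and IC50 describe activity against microfilariae of Onchocerca ochengi or Onchocerca lienalis, used as animal-pathogen substitutes for the human parasite. The compounds tested made up a 10,000-member diverse library from Life Chemicals.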

[7] = WHO-TDR: Cytotoxicity; assay type: toxicity, cell-based; settings: human, MRC5 cells
[8] = system: Trypanosoma brucei brucei; test: WHO-TDR: Human African Trypanosomiasis (HAT); assay type: functional, organism-based; settings: Squib-427
Summary of the method: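 A diverse library of 10,000 compounds from Life Chemicals, filtered for drug-likeness and reactive groups, was screened against bloodstream forms of Trypanosoma brucei Squib 427 strain in a whole-organism assay. Previously published standard procedures were followed, with reference drugs serving as positive controls. Antiparasitic potency is given as IC50.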

[9] = system: Onchocerca ochengi; test: as §3; assay type: functional; set-up: concentration or dose not given beside the values; summary of the method: as §4; remark: listed apart in the source
[10] = system: Schistosoma mansoni; test: WHO-TDR: Schistosomiasis; assay type: functional; set-up: concentration or dose not given beside the values
Summary of the method: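 Percent inhibition and IC50 describe activity against whole Schistosoma mansoni worms of the Puerto Rican strain, tested as larvae and/or adults. The compounds screened were a diverse set of 10,000 from Life Chemicals, filtered for drug-likeness and reactive groups. Testing followed previously published standard procedures, with a reference drug as positive control.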

O=C(Nc1ccc(C(F)(F)F)cc1)N1CCN(Cc2nnnn2-c2ccccc2)CC1
IC50 [1]: > 12.9 mg/L
IC50 [2]: > 12.9 mg/L
IC50 [3]: > 12.9 mg/L
% Inhibition [4]: 0%
% Inhibition [5]: 0%
% Inhibition [6]: 100%
IC50 [7]: > 12.9 mg/L
IC50 [8]: 6.01 mg/L (≈ 13.9 µM)

Cc1ccc(Cl)c2sc(N3CCN(C)CC3)nc12
% Inhibition [9]: 0%
IC50 [1]: 2.38 mg/L (≈ 8.46 µM)
IC50 [2]: > 9.55 mg/L
IC50 [3]: 3.31 mg/L (≈ 11.7 µM)
% Inhibition [10]: 0%
% Inhibition [6]: 100%
IC50 [7]: > 9.55 mg/L
IC50 [8]: 3.05 mg/L (≈ 10.8 µM)

CC(C)CN1C(=O)C(C)(C)COc2cc(NS(=O)(=O)c3ccccc3Br)ccc21
% Inhibition [9]: 0%
IC50 [1]: 4.3 mg/L (≈ 8.93 µM)
IC50 [2]: > 14.4 mg/L
IC50 [3]: > 14.4 mg/L
% Inhibition [10]: 0%
% Inhibition [6]: 100%
IC50 [7]: > 14.4 mg/L
IC50 [8]: 4.62 mg/L (≈ 9.6 µM)

CC1CCN(C(C)CNC(=O)Nc2ccc(C(F)(F)F)cc2)CC1 (stereo unspecified)
% Inhibition [9]: 100%
IC50 [1]: 3.26 mg/L (≈ 9.49 µM)
IC50 [2]: 3.33 mg/L (≈ 9.71 µM)
IC50 [3]: 0.869 mg/L (≈ 2.53 µM)
% Inhibition [10]: 25%
% Inhibition [6]: 100%
IC50 [7]: 8.41 mg/L (≈ 24.5 µM)
IC50 [8]: 0.333 mg/L (≈ 0.971 µM)

O=C1CC(CNS(=O)(=O)c2ccccc2F)CN1c1ccc(Cl)cc1 (stereo unspecified)
% Inhibition [9]: 0%
IC50 [1]: > 11.5 mg/L
IC50 [2]: > 11.5 mg/L
IC50 [3]: > 11.5 mg/L
% Inhibition [10]: 0%
% Inhibition [6]: 100%
IC50 [7]: > 11.5 mg/L
IC50 [8]: > 11.5 mg/L

CC(C)c1cc(C(=O)NCC2CCCO2)nn1-c1nc2ccccc2s1 (stereo unspecified)
% Inhibition [9]: 0%
IC50 [1]: > 11.1 mg/L
IC50 [2]: > 11.1 mg/L
IC50 [3]: > 11.1 mg/L
% Inhibition [10]: 0%
% Inhibition [6]: 100%
IC50 [7]: > 11.1 mg/L
IC50 [8]: > 11.1 mg/L

CCOc1ccc2ccccc2c1C(=O)Nc1cc(C)nn1-c1nc(C)cc(=O)[nH]1
% Inhibition [9]: 60%
IC50 [1]: < 0.121 mg/L
IC50 [2]: 0.627 mg/L (≈ 1.55 µM)
IC50 [3]: 0.399 mg/L (≈ 0.989 µM)
% Inhibition [10]: 100%
% Inhibition [6]: 100%
IC50 [7]: 0.364 mg/L (≈ 0.902 µM)
IC50 [8]: 0.327 mg/L (≈ 0.811 µM)

Cc1ccc(S(=O)(=O)N2CCCCC2CC(=O)Nc2ccc(Cl)cc2)cc1 (stereo unspecified)
% Inhibition [9]: 0%
IC50 [1]: 0.421 mg/L (≈ 1.03 µM)
IC50 [2]: > 12.2 mg/L
IC50 [3]: > 12.2 mg/L
% Inhibition [10]: 0%
% Inhibition [6]: 0%
IC50 [7]: > 12.2 mg/L
IC50 [8]: 5.79 mg/L (≈ 14.2 µM)

O=C(NCCC1=CCCCC1)c1n[nH]c2ccccc12
% Inhibition [9]: 0%
IC50 [1]: > 8.08 mg/L
IC50 [2]: > 8.08 mg/L
IC50 [3]: > 8.08 mg/L
% Inhibition [10]: 0%
% Inhibition [6]: 100%
IC50 [7]: > 8.08 mg/L
IC50 [8]: > 8.08 mg/L

CC1CCN(C(C)CNC(=O)Nc2ccccc2C(F)(F)F)CC1 (stereo unspecified)
% Inhibition [9]: 0%
IC50 [1]: 3.39 mg/L (≈ 9.87 µM)
IC50 [2]: > 10.3 mg/L
IC50 [3]: 2.22 mg/L (≈ 6.46 µM)
% Inhibition [10]: 0%
% Inhibition [6]: 0%
IC50 [7]: 7.77 mg/L (≈ 22.6 µM)
IC50 [8]: 0.333 mg/L (≈ 0.971 µM)

C=CCN1C(=O)C(C)(C)COc2cc(NS(=O)(=O)C3CCCCC3)ccc21
% Inhibition [9]: 60%
IC50 [1]: 8.42 mg/L (≈ 21.4 µM)
IC50 [2]: > 11.8 mg/L
IC50 [3]: > 11.8 mg/L
% Inhibition [10]: 0%
% Inhibition [6]: 100%
IC50 [7]: > 11.8 mg/L
IC50 [8]: 3.72 mg/L (≈ 9.49 µM)

Cc1nnc(NC(=O)COc2cccc3ccc(N4CCCC(C)C4)nc23)s1 (stereo unspecified)
% Inhibition [9]: 0%
IC50 [1]: 0.407 mg/L (≈ 1.02 µM)
IC50 [2]: 6.18 mg/L (≈ 15.5 µM)
IC50 [3]: > 11.9 mg/L
% Inhibition [10]: 0%
% Inhibition [6]: 50%
IC50 [7]: > 11.9 mg/L
IC50 [8]: > 11.9 mg/L

Cc1cccc(NC(=O)Cn2nc(C(C)C)c3cnn(-c4ccccc4C)c3c2=O)c1
% Inhibition [9]: 0%
IC50 [1]: > 12.5 mg/L
IC50 [2]: > 12.5 mg/L
IC50 [3]: > 12.5 mg/L
% Inhibition [10]: 0%
% Inhibition [6]: 100%
IC50 [7]: > 12.5 mg/L
IC50 [8]: > 12.5 mg/L

O=C(Cc1csc(NS(=O)(=O)c2ccc(Cl)cc2)n1)Nc1ccc(F)c(F)c1
% Inhibition [9]: 0%
IC50 [1]: > 13.3 mg/L
IC50 [2]: > 13.3 mg/L
IC50 [3]: > 13.3 mg/L
% Inhibition [10]: 0%
% Inhibition [6]: 100%
IC50 [7]: > 13.3 mg/L
IC50 [8]: > 13.3 mg/L

CCCOc1nn(CCC)cc1C(=O)N1CCN(c2ccccc2Cl)CC1
% Inhibition [9]: 0%
IC50 [1]: 3.06 mg/L (≈ 7.83 µM)
IC50 [2]: > 11.7 mg/L
IC50 [3]: > 11.7 mg/L
% Inhibition [10]: 0%
% Inhibition [6]: 100%
IC50 [7]: > 11.7 mg/L
IC50 [8]: 3.89 mg/L (≈ 9.95 µM)

CN(C)C(CNS(=O)(=O)c1cc(Cl)ccc1Cl)c1ccsc1 (stereo unspecified)
% Inhibition [9]: 0%
IC50 [1]: > 11.4 mg/L
IC50 [2]: > 11.4 mg/L
IC50 [3]: 7.08 mg/L (≈ 18.7 µM)
% Inhibition [10]: 0%
% Inhibition [6]: 100%
IC50 [7]: > 11.4 mg/L
IC50 [8]: 3.82 mg/L (≈ 10.1 µM)

CCN(CC)CCN(C(=O)Cc1ccc2c(c1)OCO2)c1nc2c(C)cc(C)cc2s1
% Inhibition [9]: 0%
IC50 [1]: 4.58 mg/L (≈ 10.4 µM)
IC50 [2]: 7.4 mg/L (≈ 16.8 µM)
IC50 [3]: 4.32 mg/L (≈ 9.83 µM)
% Inhibition [10]: 0%
% Inhibition [6]: 0%
IC50 [7]: 11.2 mg/L (≈ 25.4 µM)
IC50 [8]: 0.452 mg/L (≈ 1.03 µM)

O=C(CSc1ncc(-c2ccccc2)[nH]1)Nc1cc(C(F)(F)F)ccc1Cl
% Inhibition [9]: 0%
IC50 [1]: > 12.4 mg/L
IC50 [2]: > 12.4 mg/L
IC50 [3]: > 12.4 mg/L
% Inhibition [10]: 0%
% Inhibition [6]: 100%
IC50 [7]: > 12.4 mg/L
IC50 [8]: > 12.4 mg/L

CC1Cc2ccccc2N1C(=O)Cc1csc(SCC(=O)Nc2ccc(F)cc2)n1 (stereo unspecified)
% Inhibition [9]: 0%
IC50 [1]: 4.42 mg/L (≈ 10 µM)
IC50 [2]: > 13.2 mg/L
IC50 [3]: > 13.2 mg/L
% Inhibition [10]: 0%
% Inhibition [6]: 100%
IC50 [7]: > 13.2 mg/L
IC50 [8]: > 13.2 mg/L

CCOc1ccc(N2CC(CNS(=O)(=O)c3c(C)cc(C)cc3C)CC2=O)cc1 (stereo unspecified)
% Inhibition [9]: 0%
IC50 [1]: > 12.5 mg/L
IC50 [2]: > 12.5 mg/L
IC50 [3]: > 12.5 mg/L
% Inhibition [10]: 0%
% Inhibition [6]: 100%
IC50 [7]: > 12.5 mg/L
IC50 [8]: > 12.5 mg/L

COc1ccc(CCNC(=O)Cc2csc(SCc3ccc(C)cc3)n2)cc1OC
% Inhibition [9]: 0%
IC50 [1]: 4.01 mg/L (≈ 9.07 µM)
IC50 [2]: > 13.3 mg/L
IC50 [3]: > 13.3 mg/L
% Inhibition [10]: 0%
% Inhibition [6]: 100%
IC50 [7]: > 13.3 mg/L
IC50 [8]: > 13.3 mg/L

CN(C1CC1)S(=O)(=O)c1ccc(C(=O)Nc2onc3c2CCCC3)cc1
% Inhibition [9]: 0%
IC50 [1]: 3.56 mg/L (≈ 9.49 µM)
IC50 [2]: > 11.3 mg/L
IC50 [3]: > 11.3 mg/L
% Inhibition [10]: 0%
% Inhibition [6]: 100%
IC50 [7]: > 11.3 mg/L
IC50 [8]: 5.97 mg/L (≈ 15.9 µM)
